Measurements from different studies.
Lines come from different studies, so protocols differ.
CYP2C9: Cytochrome P450 2C9 (CYP2C9, Homo sapiens, UniProt P11712)
FABP4: Fatty acid-binding protein, adipocyte (FABP4, Homo sapiens, UniProt P15090)
CDK9 with cyclin T1: Cyclin-dependent kinase 9, with cyclin T1 (CDK9, Homo sapiens, UniProt P50750)
AKT1: RAC-alpha serine/threonine-protein kinase (AKT1, Homo sapiens, UniProt P31749)

SMILES | target | assay | system | conditions | endpoint | value
O=c1c(-c2ccc(O)cc2)coc2cc(O)ccc12 | CYP2C9 | enzyme activity, inhibitor | human, liver microsomes | 15 min | Ki | 7.85 µM
CCCCCCCCCCCC(=O)O | FABP4 | ligand displacement, fluorescence |  |  | Ki | 0.827 µM
COc1ccc(-c2coc3cc(O)ccc3c2=O)cc1 | CYP2C9 | enzyme activity, inhibitor | human, liver microsomes | 15 min | Ki | 7.12 µM
CN(C)C(=O)c1cc2cnc(Nc3ccc(C(=O)NCCCCCCOc4cccc5c4C(=O)N(C4CCC(=O)NC4=O)C5=O)cc3)nc2n1C1CCCC1 (stereo not drawn) | Cyclin-dependent kinase 9 (CDK9, Homo sapiens, UniProt P50750) | binding, competition with immobilised ligand |  |  | Kd | < 200 nM
CN(C)C(=O)c1cc2cnc(Nc3ccc(-c4cccc5c(=O)cc(N6CCOCC6)oc45)c(F)c3)nc2n1C1CCCC1 | CDK9 with cyclin T1 | enzyme activity, inhibitor, radiometric |  |  | IC50 | 2.76 nM
CCOc1ccccc1C(=O)CC(SCc1ccc(Cl)cc1)C(=O)O (stereo not drawn) | AKT1 | ligand displacement, FP |  |  | Ki | > 1000 µM
Cc1cc(-c2ccnc3[nH]cc(F)c23)cc(F)c1[C@@]1(O)[C@H](C)CN(C(=O)CN)C[C@@H]1C | AKT1 | cell-free assay, TR-FRET |  |  | Kd | 244 nM
O=C(O)C(F)(F)C(F)(F)C(F)(F)C(F)(F)C(F)(F)C(F)(F)C(F)(F)C(F)(F)C(F)(F)C(F)(F)C(F)(F)C(F)(F)C(F)(F)C(F)(F)C(F)(F)F | FABP4 | ligand displacement, fluorescence |  |  | Ki | 1.31 µM
COc1ccccc1C(=O)CC(SCc1ccc(Cl)cc1)C(=O)O (stereo not drawn) | AKT1 | ligand displacement, FP |  |  | Ki | 507 µM
CN(C)C(=O)c1cc2cnc(Nc3cncc(-c4cccc5c(=O)cc(N6CCOCC6)oc45)c3)nc2n1C1CCCC1 | CDK9 with cyclin T1 | enzyme activity, inhibitor, radiometric |  |  | IC50 | 8 nM
COc1ccc(C(=O)CC(SCc2ccc(Cl)cc2)C(=O)O)cc1 (stereo not drawn) | AKT1 | ligand displacement, FP |  |  | Ki | 320 µM
O=C(O)C(F)(F)C(F)(F)C(F)(F)C(F)(F)C(F)(F)C(F)(F)C(F)(F)C(F)(F)C(F)(F)C(F)(F)C(F)(F)F | FABP4 | ligand displacement, fluorescence |  |  | Ki | 0.551 µM
CC(C)(C)Cc1ccc(O)c(O)c1 | Peroxiredoxin-5, mitochondrial (PRDX5, Homo sapiens, UniProt P30044) | binding, NMR |  |  | Kd | 20000 nM
OC1(c2ccc(-c3ccnc4[nH]cc(F)c34)cc2)CNC1 | AKT1 | target engagement in cells, BRET |  |  | IC50 | 22800 nM
CCOc1ccc(C(=O)CC(SCc2ccc(F)cc2)C(=O)O)cc1 (stereo not drawn) | AKT1 | ligand displacement, FP |  |  | Ki | 225 µM
CN1CCN(c2cc(=O)c3ccc(Nc4ncc5cc(C(=O)N(C)C)n(C6CCCC6)c5n4)cc3o2)CC1 | CDK9 with cyclin T1 | enzyme activity, inhibitor, radiometric |  |  | IC50 | 1.2 nM
CCOc1ccc(C(=O)CC(SCc2ccc(OC)cc2)C(=O)O)cc1 (stereo not drawn) | AKT1 | ligand displacement, FP |  |  | Ki | 560 µM
O=S(=O)(O)c1cccc2cccc(Nc3ccccc3)c12 | FABP4 | binding, fluorescence |  |  | Kd | 508 nM
CCOc1ccc(C(=O)CC(SCc2cccc(Br)c2)C(=O)O)cc1 (stereo not drawn) | AKT1 | ligand displacement, FP |  |  | Ki | 58.4 µM
CCCCCCCCCCC(=O)O | FABP4 | ligand displacement, fluorescence |  |  | Ki | 0.815 µM
CCOc1ccc(C(=O)CC(SCc2ccc(Cl)cc2)C(=O)OC)cc1 (stereo not drawn) | AKT1 | ligand displacement, FP |  |  | Ki | 530 µM
CN(C)C(=O)c1cc2cnc(Nc3cccc4c(=O)cc(N5CCOCC5)oc34)nc2n1C1CCCC1 | CDK9 with cyclin T1 | enzyme activity, inhibitor, radiometric |  |  | IC50 | 9570 nM
Cc1cc(-c2ccnc3[nH]cc(F)c23)cc(F)c1[C@@]1(O)[C@H](C)CN(C2CCS(=O)(=O)CC2)C[C@@H]1C | AKT1 | cell-free assay, TR-FRET |  |  | Kd | 724 nM
CCCCCCCCCCCCCC(=O)O | FABP4 | ligand displacement, fluorescence |  |  | Ki | 0.438 µM
